Measurements from ChEMBL document CHEMBL3525963, “Tissue distribution and elimination of [14C]apixaban in rats” (Drug Metab Dispos, 2011).

How the values were obtained:
Design in all cases: dose 5 mg/kg, dosed compound name [14C]-apixaban, route oral
Conditions in all cases: in vivo
[1] = system: Adrenal gland; test: Biodistribution in male Sprague-Dawley rat adrenal gland at 5 mg/kg, po administered as single dose measured after 0.5 hrs; assay type: ADME, organism-based
Summary of the method: (§1)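 [¹⁴C]Apixaban given by oral gavage at 5 mg/kg (100 μCi/kg) in 0.5% Tween 80 in Labrafil (1.0 mg/mL dosing solution) to rats fasted overnight through 4 h post-dose. One rat per time point; carcass frozen in hexane/dry ice. Quantitative whole-body autoradiography used 40 µm sagittal sections and a phosphor imaging plate calibrated with [¹⁴C]glucose standards (0.001–6.5 μCi/g). Read-out in µg eq apixaban/g; LLOQ 0.037 μg eq/g.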

[2] = system: Harderian gland; test: Biodistribution in male Sprague-Dawley rat harderian gland at 5 mg/kg, po administered as single dose measured after 24 hrs; assay type: ADME, organism-based
Summary of the method: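 Fasted male SD rats (225-252 g) each received one oral gavage dose of [14C]apixaban, 5 mg/kg (100 μCi/kg), in 0.5% Tween 80/Labrafil vehicle. One rat was killed per time point, from 0.5 to 168 h. Frozen carcasses were cut into 40 µm sagittal whole-body sections and read by QWBA phosphor imaging against [14C]glucose calibrants. Results are in µg apixaban eq/g; BLQ <0.037 µg eq/g.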

[3] = system: Blood; test: Biodistribution in female Sprague-Dawley rat blood at 5 mg/kg, po administered as single dose measured after 72 hrs; assay type: ADME, organism-based
Summary of the method: (§2)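 Quantitative whole-body autoradiography was run after a single 5 mg/kg (100 μCi/kg) oral gavage to fasted female or pregnant SD rats, one rat per time point. Carcasses were frozen in hexane/dry ice, and 40 µm sagittal sections were dried at −20°C for at least 48 h. Sections were exposed to a phosphor plate alongside [14C]glucose standards (0.001–6.5 µCi/g). Results are µg eq/g, with LLOQ 0.037 µg eq/g.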

[4] = system: Lung; test: Biodistribution in female Sprague-Dawley rat lung at 5 mg/kg, po administered as single dose measured after 24 hrs; assay type: ADME, organism-based; summary of the method: as §2
[5] = system: Rattus norvegicus; test: Biodistribution in female Sprague-Dawley rat kidney cortex at 5 mg/kg, po administered as single dose measured after 24 hrs; assay type: ADME, organism-based; summary of the method: as §2
[6] = system: Heart; test: Biodistribution in female Sprague-Dawley rat heart at 5 mg/kg, po administered as single dose measured after 24 hrs; assay type: ADME, organism-based; summary of the method: as §2
[7] = system: Heart; test: Biodistribution in female Sprague-Dawley rat heart at 5 mg/kg, po administered as single dose measured after 8 hrs; assay type: ADME, organism-based; summary of the method: as §2
[8] = system: Rattus norvegicus; test: Biodistribution in female Sprague-Dawley rat brown fat at 5 mg/kg, po administered as single dose measured after 8 hrs; assay type: ADME, organism-based, Brown adipose tissue
Summary of the method: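 [14C]apixaban (20 μCi/mL in dosing solution) in 0.5% Tween 80 in Labrafil given by oral gavage to fasted female rats, 206-213 g, at 100 μCi/kg. One rat per time point was euthanized and snap-frozen. Sagittal 40 µm whole-body sections were read by QWBA phosphor imaging against [14C]glucose standards. Results are in µg eq apixaban/g, with LLOQ 0.037 μg eq/g.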

[9] = system: Pancreas; test: Biodistribution in female Sprague-Dawley rat pancreas at 5 mg/kg, po administered as single dose measured after 4 hrs; assay type: ADME, organism-based; summary of the method: as §1
[10] = system: Muscle tissue; test: Biodistribution in female Sprague-Dawley rat muscle at 5 mg/kg, po administered as single dose measured after 4 hrs; assay type: ADME, organism-based; summary of the method: as §1
[11] = system: Rattus norvegicus; test: Biodistribution in male Sprague-Dawley rat bone marrow at 5 mg/kg, po administered as single dose measured after 1 hr; assay type: ADME, organism-based
Summary of the method: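 Fasted male rats, 225-252 g, received [14C]apixaban by single oral gavage at 100 μCi/kg in 0.5% Tween 80/Labrafil. One rat was killed per time point and the carcass frozen. Tissue radioactivity was quantified by QWBA (40 µm sagittal sections, phosphor plate, [14C]glucose calibration) as µg eq apixaban/g, with LLOQ 0.037 μg eq/g.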

[12] = system: Pancreas; test: Biodistribution in male Sprague-Dawley rat pancreas at 5 mg/kg, po administered as single dose measured after 4 hrs; assay type: ADME, organism-based
Summary of the method: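 [14C]apixaban (1.0 mg/mL, 20 μCi/mL) in 0.5% Tween 80 in Labrafil, given by oral gavage at 100 μCi/kg to male rats (225-252 g) fasted overnight through 4 h post-dose. One rat per time point. Carcasses frozen in hexane/dry ice and cut into 40 µm sagittal sections. QWBA read on phosphor plates against [14C]glucose standards, reported as µg eq/g. LLOQ 0.037 µg eq/g.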

[13] = system: Thymus; test: Biodistribution in pregnant Sprague-Dawley rat thymus at 5 mg/kg, po administered as single dose measured after 8 hrs; assay type: ADME, organism-based
[14] = system: Rattus norvegicus; test: Biodistribution in pregnant Sprague-Dawley rat pituitary gland at 5 mg/kg, po administered as single dose measured after 1 hr; assay type: ADME, organism-based
[15] = system: Liver; test: Biodistribution in female Sprague-Dawley rat liver at 5 mg/kg, po administered as single dose measured after 0.5 hrs; assay type: ADME, organism-based; summary of the method: as §2
[16] = system: Brain; test: Biodistribution in pregnant Sprague-Dawley rat brain at 5 mg/kg, po administered as single dose measured after 48 hrs; assay type: ADME, organism-based
Summary of the method: (§3)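 Fasted pregnant SD rats (n=6, 270-319 g) each received one oral gavage dose of [14C]apixaban, 5 mg/kg (100 μCi/kg), in 0.5% Tween 80/Labrafil. One rat was killed at each of 0.5, 1, 4, 8, 24 and 48 h. Carcasses were frozen in hexane/dry ice, cut into 40 µm sagittal sections, exposed to phosphor plates and quantified against [14C]glucose standards as µg eq/g. LLOQ was 0.037 µg eq/g.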

[17] = system: Heart; test: Biodistribution in pregnant Sprague-Dawley rat heart at 5 mg/kg, po administered as single dose measured after 48 hrs; assay type: ADME, organism-based; summary of the method: as §3
[18] = system: Lung; test: Biodistribution in female Sprague-Dawley rat lung at 5 mg/kg, po administered as single dose measured after 72 hrs; assay type: ADME, organism-based; summary of the method: as §2
[19] = system: Liver; test: Biodistribution in female Sprague-Dawley rat liver at 5 mg/kg, po administered as single dose measured after 4 hrs; assay type: ADME, organism-based; summary of the method: as §2
[20] = system: Adrenal gland; test: Biodistribution in female Sprague-Dawley rat adrenal gland at 5 mg/kg, po administered as single dose measured after 4 hrs; assay type: ADME, organism-based; summary of the method: as §1
[21] = system: Rattus norvegicus; test: Biodistribution in pregnant Sprague-Dawley rat amnion at 5 mg/kg, po administered as single dose measured after 4 hrs; assay type: ADME, organism-based
[22] = system: Rattus norvegicus; test: Biodistribution in fetal kidney of pregnant Sprague-Dawley rat at 5 mg/kg, po administered as single dose measured after 4 hrs; assay type: ADME, organism-based
Summary of the method: (§4)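 Pregnant rats, 270-319 g and fasted overnight, received [14C]apixaban by oral gavage at 100 μCi/kg in 0.5% Tween 80/Labrafil. One dam per time point was euthanized and frozen in hexane/dry ice. Fetal tissue radioactivity was measured by QWBA on 40 µm sagittal sections calibrated with [14C]glucose standards. Values are in µg eq/g, with LLOQ 0.037 μg eq/g.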

[23] = system: Liver; test: Biodistribution in pregnant Sprague-Dawley rat liver at 5 mg/kg, po administered as single dose measured after 0.5 hrs; assay type: ADME, organism-based; summary of the method: as §3
[24] = system: Harderian gland; test: Biodistribution in pregnant Sprague-Dawley rat harderian gland at 5 mg/kg, po administered as single dose measured after 1 hr; assay type: ADME, organism-based
[25] = system: Rattus norvegicus; test: Biodistribution in pregnant Sprague-Dawley rat amnion at 5 mg/kg, po administered as single dose measured after 1 hr; assay type: ADME, organism-based
[26] = system: Rattus norvegicus; test: Biodistribution in fetal liver of pregnant Sprague-Dawley rat at 5 mg/kg, po administered as single dose measured after 1 hr; assay type: ADME, organism-based; summary of the method: as §4

- Radiolabel recovery [1]: 0.59 ugequiv/g
- Radiolabel recovery [2]: Not detected assumed BLQ
- Radiolabel recovery [3]: Not detected assumed BLQ
- Radiolabel recovery [5]: Not detected assumed BLQ
- Radiolabel recovery [6]: Not detected assumed BLQ
- Radiolabel recovery [7]: 0.11 ugequiv/g
- Radiolabel recovery [8]: 0.17 ugequiv/g
- Radiolabel recovery [9]: 0.55 ugequiv/g
- Radiolabel recovery [10]: 0.29 ugequiv/g
- Radiolabel recovery [11]: 0.57 ugequiv/g
- Radiolabel recovery [12]: 0.55 ugequiv/g
- Radiolabel recovery [13]: 0.05 ugequiv/g
- Radiolabel recovery [14]: 0.93 ugequiv/g
- Radiolabel recovery [15]: 2.67 µgequiv/g
- Radiolabel recovery [16]: Not detected assumed BLQ
- Radiolabel recovery [17]: Not detected assumed BLQ
- Radiolabel recovery [19]: 3.98 ugequiv/g
- Radiolabel recovery [20]: 0.9 ugequiv/g
- Radiolabel recovery [21]: 11.24 ugequiv/g
- Radiolabel recovery [22]: 0.46 ugequiv/g
- Radiolabel recovery [23]: 6.77 ugequiv/g
- Radiolabel recovery [24]: 1.09 ugequiv/g
- Radiolabel recovery [25]: 2.12 ugequiv/g
- Radiolabel recovery [26]: 0.22 ugequiv/g
Compound: COc1ccc(-n2nc(C(N)=O)c3c2C(=O)N(c2ccc(N4CCCC[14C]4=O)cc2)CC3)cc1
- Radiolabel recovery [4]: Not sampled as not visualised in autoradiograph
- Radiolabel recovery [18]: Not sampled as not visualised in autoradiograph
